Reference: ChEMBL document CHEMBL2321773, “Colloidal aggregation causes inhibition of G protein-coupled receptors” (J Med Chem, 2013)
Activity calls are given as the source filed them. The rule behind the calls is not given here.

Columns and labels:
[1] = target: T1, Cruzipain (Trypanosoma cruzi, UniProt P25779); assay: Inhibition of Trypanosoma cruzi cruzaine using Z-Phe-Arg-aminomethylcoumarin as substrate incubated for 5 mins by spectrofluorimetric analysis in absence of Tween-80
Procedure, shortened: (§1)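 Cruzain at 0.4 nM final in 0.1 M sodium acetate pH 5.5 with 5 mM DTT and 1% DMSO. Compound preincubated with enzyme for 5 min, then 2.5 μM Z-FR-AMC added. Fluorescence increase (ex 355/em 460 nm) monitored for 5 min. Duplicate wells, two separate experiments. IC50 from variable-slope sigmoidal fit.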

[2] = Inhibition of AmpC beta lactamase (unknown origin) incubated for 5 mins by UV-Vis spectrophotometric analysis in absence of Triton X-100
[3] = Inhibition of AmpC beta lactamase (unknown origin) incubated for 5 mins by UV-Vis spectrophotometric analysis in presence of Triton X-100
[4] = target: T1, Cruzipain; assay: Inhibition of Trypanosoma cruzi cruzaine using Z-Phe-Arg-aminomethylcoumarin as substrate incubated for 5 mins by spectrofluorimetric analysis in presence of Tween-80; procedure, shortened: as §1
[5] = target: T2, C-X-C chemokine receptor type 1 (Homo sapiens) (UniProt P25024); assay: Inhibition of CX3CL1-stimulated CX3CR1 in human HTLA cells pre-incubated for 20 mins with centrifuged compound solution measured on day 4 by beta arrestin-recruitment mediated luciferase reporter gene assay
T2 sequence (whole entry): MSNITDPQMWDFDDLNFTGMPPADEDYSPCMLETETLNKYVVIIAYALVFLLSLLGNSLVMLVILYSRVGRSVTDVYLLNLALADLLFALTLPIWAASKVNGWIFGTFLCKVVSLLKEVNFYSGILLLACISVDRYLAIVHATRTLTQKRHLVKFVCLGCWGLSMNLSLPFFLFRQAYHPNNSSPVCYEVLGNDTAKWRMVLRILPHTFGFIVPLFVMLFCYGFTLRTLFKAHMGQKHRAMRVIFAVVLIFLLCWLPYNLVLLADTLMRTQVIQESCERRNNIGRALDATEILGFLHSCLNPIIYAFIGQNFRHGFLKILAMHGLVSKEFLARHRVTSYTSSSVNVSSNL

[6] = target: T3, Vasopressin V2 receptor (Homo sapiens, UniProt P30518); assay: Inhibition of vasopressin V2 receptor (unknown origin) assessed as change in intracellular calcium levels treated with centrifuged compound solution by fluorometric analysis; format: functional, cell-based
T3 sequence (P30518 whole entry): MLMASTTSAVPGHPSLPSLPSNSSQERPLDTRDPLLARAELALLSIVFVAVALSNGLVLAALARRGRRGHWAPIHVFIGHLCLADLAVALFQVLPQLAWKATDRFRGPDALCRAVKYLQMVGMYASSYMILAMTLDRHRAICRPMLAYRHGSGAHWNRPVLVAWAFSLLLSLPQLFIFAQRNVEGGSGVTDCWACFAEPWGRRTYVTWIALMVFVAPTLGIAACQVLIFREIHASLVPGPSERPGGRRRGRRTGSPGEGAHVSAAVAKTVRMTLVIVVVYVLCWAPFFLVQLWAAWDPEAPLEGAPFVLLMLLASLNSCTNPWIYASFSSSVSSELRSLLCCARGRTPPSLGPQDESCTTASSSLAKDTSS

[7] = Inhibition of AmpC beta lactamase (unknown origin) at 10 uM incubated for 5 mins in presence of vasopressin
Procedure, shortened: (§2)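 AmpC β-lactamase (1 nM) in 50 mM potassium phosphate pH 7.0 at room temperature; compound at 10 μM final from 10 mM DMSO stock, with or without 5 min preincubation with 1 μM vasopressin; enzyme incubated with sample 5 min, reaction started with 69 μM CENTA; absorbance change at 405 nm followed 2.5 min; quadruplicate.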

[8] = target: T3, Vasopressin V2 receptor; assay: Inhibition of vasopressin V2 receptor (unknown origin) assessed as change in intracellular calcium levels incubated with compound treated with Tween-80 by fluorometric analysis; format: functional, cell-based
[9] = Inhibition of AmpC beta lactamase (unknown origin) at 10 uM incubated for 5 mins; procedure, shortened: as §2
[10] = target: T4, C-C chemokine receptor type 4 (Homo sapiens) (UniProt P51679); assay: (§3) Inhibition of CCL22-stimulated CCR4 in human HTLA cells pre-incubated for 20 mins with centrifuged compound solution measured on day 4 by beta arrestin-recruitment mediated luciferase reporter gene assay; format: cell-based
T4 sequence (whole entry): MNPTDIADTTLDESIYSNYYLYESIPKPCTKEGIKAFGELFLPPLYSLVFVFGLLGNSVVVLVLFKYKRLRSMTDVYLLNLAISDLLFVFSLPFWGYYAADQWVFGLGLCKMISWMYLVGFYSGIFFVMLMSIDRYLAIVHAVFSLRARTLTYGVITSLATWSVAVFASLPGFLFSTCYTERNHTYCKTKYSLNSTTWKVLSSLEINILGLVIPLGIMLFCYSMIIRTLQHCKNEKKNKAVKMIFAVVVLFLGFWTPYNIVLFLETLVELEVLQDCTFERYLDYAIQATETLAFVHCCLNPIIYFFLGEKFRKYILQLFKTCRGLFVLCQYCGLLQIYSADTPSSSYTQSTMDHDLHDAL
Procedure, shortened: (§4)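 HTLA cells (stable β-arrestin2-TEV protease fusion, tTA-dependent firefly luciferase) transfected by CaPO4 with receptor-V2-tTA construct; next day plated 20 000 cells/well in 1% dialyzed FBS; day 3 serum-free DMEM; compound 0.001 nM–100 μM final in HBSS/20 mM HEPES pH 7.4 for 20 min, then 1 μM agonist overnight, 37 °C; day 4 luminescence after Bright-Glo 30 min; normalized to vehicle and reference; sigmoidal fit.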

[11] = target: T5, C-C chemokine receptor type 4 (Homo sapiens, UniProt P51679); assay: Inverse agonist activity at CCR4 in human HTLA cells assessed as depression of basal activity incubated for 20 mins by beta arrestin-recruitment mediated luciferase reporter gene assay in absence of CCL22; format: cell-based
T5 sequence (P51679 whole entry): T4 sequence (whole entry)
Procedure, shortened: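 β-Arrestin recruitment luciferase reporter in transfected HTLA cells without CCL22 agonist. Compounds ranged 0.001 nM to 100 μM final in HBSS/HEPES pH 7.4 buffer, with 20 min exposure in serum-free DMEM. Luminescence read on day 4.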

[12] = target: T3, Vasopressin V2 receptor; assay: Inhibition of vasopressin-stimulated vasopressin V2 receptor in human HTLA cells pre-incubated for 20 mins with Tween-80-treated compound solution measured on day 4 by beta arrestin-recruitment mediated luciferase reporter gene assay; format: cell-based
Procedure, shortened: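 Transfected HTLA β-arrestin/tTA-luciferase reporter cells were kept serum-free on day 3 and given compound (0.001 nM–100 μM final, pH 7.4 HEPES-HBSS buffer) for 20 min. They were then stimulated with 1 μM vasopressin overnight at 37 °C. Media was removed before day-4 luciferase read; normalized to vehicle/reference, sigmoidal regression.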

[13] = target: T3, Vasopressin V2 receptor; assay: Inhibition of vasopressin-stimulated vasopressin V2 receptor in human HTLA cells pre-incubated for 20 mins measured on day 4 by beta arrestin-recruitment mediated luciferase reporter gene assay; format: cell-based
[14] = target: T5, C-C chemokine receptor type 4; assay: Inhibition of CCL22-stimulated CCR4 in human HTLA cells pre-incubated for 20 mins with Tween-80-treated compound solution measured on day 4 by beta arrestin-recruitment mediated luciferase reporter gene assay
[15] = target: T3, Vasopressin V2 receptor; assay: Inhibition of vasopressin-stimulated vasopressin V2 receptor in human HTLA cells pre-incubated for 20 mins with centrifuged compound solution measured on day 4 by beta arrestin-recruitment mediated luciferase reporter gene assay
[16] = target: T5, C-C chemokine receptor type 4; assay: Inhibition of CCL22-stimulated CCR4 in human HTLA cells pre-incubated for 20 mins measured on day 4 by beta arrestin-recruitment mediated luciferase reporter gene assay
[17] = target: T5, C-C chemokine receptor type 4; assay: as §3; format: cell-based; procedure, shortened: as §4

T1 sequence (P25779 whole entry): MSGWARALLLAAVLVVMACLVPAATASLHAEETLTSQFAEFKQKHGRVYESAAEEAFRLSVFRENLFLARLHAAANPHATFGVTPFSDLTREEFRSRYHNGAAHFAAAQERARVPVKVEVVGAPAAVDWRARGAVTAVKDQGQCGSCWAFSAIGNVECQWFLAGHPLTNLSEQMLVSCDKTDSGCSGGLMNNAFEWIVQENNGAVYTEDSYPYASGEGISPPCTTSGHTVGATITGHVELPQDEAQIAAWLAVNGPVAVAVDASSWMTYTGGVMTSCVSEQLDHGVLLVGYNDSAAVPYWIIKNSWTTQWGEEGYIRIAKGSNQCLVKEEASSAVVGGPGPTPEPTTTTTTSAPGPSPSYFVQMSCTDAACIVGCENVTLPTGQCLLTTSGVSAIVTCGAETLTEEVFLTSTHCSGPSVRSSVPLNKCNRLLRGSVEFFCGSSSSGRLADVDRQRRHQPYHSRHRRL

SMILES | IC50 [1] [µM] | IC50 [2] [µM] | IC50 [3] [µM] | IC50 [4] [µM] | inhibition [5] | inhibition [6] | inhibition [8] | inhibition [10] | other results
O=c1c(-c2ccc(O)cc2)coc2cc(O)cc(O)c12 [GENISTEIN] | 82.7 | 16.7 | > 100 | > 400 |  |  |  |  | 
O=C1OC(c2cc(I)c(O)c(I)c2)(c2c(I)cc(O)cc2I)c2ccccc21 (stereo not drawn) |  |  |  |  | inactive | Active | Active | inactive | inhibition [7]: 7%; inhibition [9]: 77%
O=c1cc(-c2ccc(O)c(O)c2)oc2cc(O)cc(O)c12 [LUTEOLIN] | 27.3 | 21.9 | > 100 | 156 |  |  |  |  | 
Clc1ccccc1C(c1ccccc1)(c1ccccc1)n1ccnc1 [CLOTRIMAZOLE] |  |  |  |  |  | Active | Active | inactive | IC50 [11]: 1.6 µM; inhibition [12]: inactive
CCC(C)n1ncn(-c2ccc(N3CCN(c4ccc(OCC5COC(Cn6cncn6)(c6ccc(Cl)cc6Cl)O5)cc4)CC3)cc2)c1=O (stereo not drawn) [ITRACONAZOLE] |  |  |  |  |  | Active | Active |  | IC50 [13]: 0.794 µM; IC50 [14]: 12.6 µM; IC50 [15]: 11.9 µM; IC50 [16]: 0.501 µM; IC50 [12]: 6.31 µM; IC50 [17]: 7.2 µM
O=c1c(O)c(-c2ccc(O)c(O)c2)oc2cc(O)cc(O)c12 |  |  |  |  | inactive |  |  |  | 
